Source: ChEMBL document CHEMBL1121475, “Inhibitors of indoleethylamine N-methyltransferase. Derivatives of 3-methyl-2-thiazolidinimine. In vitro, in vivo, and metabolic studies” (J Med Chem, 1980)
Where “and” joins values, the source holds several entries; their conditions need not be identical. Identical values can stand only once.

Key:
Oryctolagus cuniculus [1] = test: Percent of 3-Methyl-thiazolidin-2-ylideneamine as administered dose was reported in rabbit 1; type: ADME, organism-based; details: in vivo
Oryctolagus cuniculus [2] = test: 100 mg/kg of [14C]- radiolabeled compound was intravenously (gavage) injected in rabbit3, and radioactivity content in feces was estimated at total hours; type: ADME, organism-based; details: rabbit, in vivo, po, in the assay text read “orally (gavage) administered” for “intravenously (gavage) injected”
Summary of the method: (§1)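 Rabbit given 100 mg/kg [14C]-labelled drug by gavage, 204.6 dpm/μg, in water/0.1 N HCl at 6.66 mg/mL. Rabbit 1 was killed at 2 h and liver, lung, kidney and blood taken; tissue values are μg equivalents/g and tissue:plasma ratio. Rabbit 3 was kept for urine (0-24, 24-48, 48-72 h) and feces (0-48 h), expressed as % of dose.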

Oryctolagus cuniculus [3] = test: 100 mg/kg of [14C]- radiolabeled compound was orally (gavage) injected in rabbit kidney, and radioactivity content in feces was estimated; type: ADME, organism-based; details: in vivo, po; summary of the method: as §1
Oryctolagus cuniculus [4] = test: 100 mg/kg of [14C]- radiolabeled compound was orally (gavage) injected in rabbit, and radioactivity content in feces was estimated; type: ADME, organism-based; details: in vivo, po; summary of the method: as §1
Oryctolagus cuniculus [5] = test: Radioactivity measurements were performed following oral administration of the 100 mg/kg in rabbit 5 after 2 hr brain; type: ADME, organism-based; parameters: dose 100 mg/kg, route oral; details: in vivo
Summary of the method: (§2)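 Male rabbits (900-1060 g) received [14C]-labelled parent amide, 100 mg/kg (251.7 dpm/μg, pH about 4.5), by gavage. At 2 or 6 h they were killed by air injection into the ear vein. Blood was drawn by cardiac puncture; brain and lung were homogenized in water (1 g = 10 mL). Radioactivity is expressed as μg equivalents of parent per g or mL.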

Oryctolagus cuniculus [6] = test: Radioactivity measurements were performed following oral administration of the 100 mg/kg in rabbit 7 after 6 hr in plasma; type: ADME, organism-based; parameters: dose 100 mg/kg, route oral; details: in vivo; summary of the method: as §2
Oryctolagus cuniculus [7] = test: Percent of 3-Methyl-thiazolidin-2-ylideneamine as administered dose was reported in rabbit 4 by Gas-liquid chromatographic analysis; type: ADME, organism-based; details: in vivo
Summary of the method: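 Rabbits 3 (single 100 mg/kg) and 4 (two 100 mg/kg doses 2 h apart) were gavaged with [14C]-labelled parent amide (204.6 dpm/μg). They were not killed; urine was collected 0-24 h. The metabolite was quantified by GLC of trimethylsilylated extracts against an internal-standard peak-height-ratio curve. Results are given as % of urinary radioactivity or % of administered dose, mean of two determinations.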

Oryctolagus cuniculus [8] = test: Evaluation of formation of 3-Methyl-thiazolidin-2-ylideneamine from the radiolabeled compound, orally administered, from rabbit 1,2 kidney was analyzed by Gas-liquid chromatographic analysis; type: ADME, organism-based; details: in vivo, po
Summary of the method: (§3)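 Rabbit 1 was given [14C]-labelled parent amide, 100 mg/kg (204.6 dpm/μg), orally by gavage and killed 2 h later. Urine (0-2 h), blood, liver, lung and kidney were collected. Samples were extracted, trimethylsilylated with BSA/pyridine at 70 °C for 12-16 h, and run by GLC on 3% OV-210 at 95 °C against the internal standard 3-ethyl-2-thiazolidinimine. Output is % of radioactivity present as the metabolite, mean of two determinations.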

Oryctolagus cuniculus [9] = test: Evaluation of formation of 3-Methyl-thiazolidin-2-ylideneamine from the radiolabeled compound, orally administered, from rabbit 1,2 plasma was analyzed by Gas-liquid chromatographic analysis; type: ADME, organism-based; details: in vivo, po; summary of the method: as §3
Oryctolagus cuniculus [10] = test: Evaluation of formation of 3-Methyl-thiazolidin-2-ylideneamine from the radiolabeled compound, orally administered, from rabbit 2,4 liver was analyzed by Gas-liquid chromatographic analysis; type: ADME, organism-based; details: in vivo, po
Summary of the method: (§4)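 Rabbit 2 was gavaged twice with [14C]-labelled parent amide, 100 mg/kg each dose (204.6 dpm/μg), 2 h apart, and killed 2 h after the second dose. Urine (0-4 h), blood, liver, lung and kidney were taken. The metabolite was measured by GLC of trimethylsilyl derivatives (3% OV-210, 95 °C, internal standard 3-ethyl-2-thiazolidinimine). Values are % of radioactivity as metabolite, mean of two determinations.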

Oryctolagus cuniculus [11] = test: Evaluation of formation of 3-Methyl-thiazolidin-2-ylideneamine from the radiolabeled compound, orally administered, from rabbit 2,4 lung was analyzed by Gas-liquid chromatographic analysis; type: ADME, organism-based; details: in vivo, po; summary of the method: as §4
[12] = target: Indolethylamine N-methyltransferase (Homo sapiens) (UniProt O95050); test: In vitro evaluation of Indoleethylamine-N-methyltransferase in human lung preparations for ability to inhibit conversion of N-methyltryptamine (NMT) to N,N-dimethyltryptamine (DMT) at dose 25 ug/mL; type: tissue-based
Indolethylamine N-methyltransferase (Homo sapiens), sequence (O95050 whole entry): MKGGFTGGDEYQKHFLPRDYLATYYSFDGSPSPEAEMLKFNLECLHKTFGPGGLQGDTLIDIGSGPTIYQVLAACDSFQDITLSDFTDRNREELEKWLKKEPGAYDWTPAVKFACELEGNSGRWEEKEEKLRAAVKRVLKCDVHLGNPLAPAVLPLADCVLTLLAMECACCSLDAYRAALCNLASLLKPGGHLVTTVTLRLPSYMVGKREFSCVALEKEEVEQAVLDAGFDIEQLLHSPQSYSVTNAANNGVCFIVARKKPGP
Summary of the method: (§5)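 Human lung INMT was taken from the 50000g supernatant, cut with 40-60% ammonium sulfate, dialysed and purified on Sephadex G-150. The reaction contained 0.007 M N-methyltryptamine stock, S-[methyl-14C]adenosylmethionine and potassium phosphate, pH 7.9, in 0.105 mL, run 90 min at 37 °C. It was stopped with borate at pH 10. [14C]DMT was extracted into isoamyl alcohol and counted by scintillation.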

[13] = target: Indolethylamine N-methyltransferase (Homo sapiens) (UniProt O95050); test: In vitro evaluation of Indoleethylamine-N-methyltransferase in human lung preparations for the ability to inhibit conversion of N-methyltryptamine (NMT) to N,N-dimethyltryptamine (DMT) at dose 2.5 ug/mL; type: tissue-based; summary of the method: as §5
[14] = Dose that causes approximately 50% lethality in mice, when given perorally; type: ADME, organism-based; details: mouse, in vivo, po
Summary of the method: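 Mice in groups of one to three were dosed orally. Deaths were scored on day 7 after dosing, and the LD50 was obtained by graphical interpolation.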

Oryctolagus cuniculus [15] = test: Evaluation of formation of 3-Methyl-thiazolidin-2-ylideneamine from the radiolabeled compound, orally administered, from rabbit 2 urine was analyzed at 0-2 hr by Gas-liquid chromatographic analysis; type: ADME, organism-based; details: in vivo, po, in the assay text read “0-4 hr” for “0-2 hr”; summary of the method: as §4
[16] = tested on: Indolethylamine N-methyltransferase (Oryctolagus cuniculus); test: Compound tested for inhibitory activity against rabbit lung Indoleethylamine-N-methyltransferase at oral dose 25 mg/kg
[17] = tested on: Indolethylamine N-methyltransferase (Oryctolagus cuniculus); test: In vivo evaluation of specific activity against rabbit lung Indoleethylamine-N-methyltransferase at oral dose of 25 mg/kg
Oryctolagus cuniculus [18] = test: 200 mg/kg of [14C]- radiolabeled compound was orally administered in rabbit4, and radioactivity content in urine was estimated at; details: rabbit, in vivo, po
[19] = tested on: Indolethylamine N-methyltransferase (Oryctolagus cuniculus); test: Compound tested for inhibitory activity against rabbit lung Indoleethylamine-N-methyltransferase at 5 mg/kg intravenously*p< 0.05
Oryctolagus cuniculus [20] = test: 200 mg/kg of [14C]- radiolabeled compound was orally administered in rabbit2, and radioactivity content in urine was estimated at 0-4 hr; details: rabbit, in vivo, po
Oryctolagus cuniculus [21] = test: 200 mg/kg of [14C]- radiolabeled compound was orally administered in rabbit4, and radioactivity content in urine was estimated at 24-48 h; details: rabbit, in vivo, po
Oryctolagus cuniculus [22] = test: 200 mg/kg of [14C]- radiolabeled compound was orally administered in rabbit4, and radioactivity content in urine was estimated at 48-72 h; details: rabbit, in vivo, po
Oryctolagus cuniculus [23] = test: 200 mg/kg of [14C]- radiolabeled compound was orally administered in rabbit4, and radioactivity content in urine was estimated at total hours; details: rabbit, in vivo, po

## CN1CCS/C1=N\C(=O)CCC(=O)/N=C1/SCCN1C
Oryctolagus cuniculus [1]
  Administered dose: 27.9%
Oryctolagus cuniculus [2]
  Administered dose: 90.7%
Oryctolagus cuniculus [3]
  Tissue concentration: 211 µg/g
Oryctolagus cuniculus [4]
  Administered dose: 9% and 1%
Oryctolagus cuniculus [5]
  Radioactivity level: 17.8 µg/g
Oryctolagus cuniculus [6]
  Radioactivity level: 4.1 µg/mL
Oryctolagus cuniculus [7]
  Administered dose: 41.3%
Oryctolagus cuniculus [8]
  Radioactivity: 72.8%
Oryctolagus cuniculus [9]
  Radioactivity: 26.5%
Oryctolagus cuniculus [10]
  Radioactivity: 34.4%
Oryctolagus cuniculus [11]
  Radioactivity: 75.4%
[12]
  inhibition: 12%
[13]
  inhibition: 74%
[14]
  LD50: 1460 mg/kg
Oryctolagus cuniculus [15]
  Radioactivity: 44.7%
[16]
  inhibition: 76.1%
[17]
  Specific activity: 14100 dpm
Oryctolagus cuniculus [18]
  Administered dose: 87.1%
[19]
  inhibition: 64%
Oryctolagus cuniculus [20]
  Administered dose: 24%
Oryctolagus cuniculus [21]
  Administered dose: 0.8%
Oryctolagus cuniculus [22]
  Administered dose: 0.1%
Oryctolagus cuniculus [23]
  Administered dose: 88%
